# High-throughput results deposited in PubChem by The Scripps Research Institute Molecular Screening Center.
# In the library only some 1.3% were active in any assay of this set; here they are far more common.
# HTRA1 inh: inhibitors of human serine peptidase HTRA1 | recombinant HTRA1, FP-rhodamine activity-based probe, fluorescence polarization | AID 504803 | actives 0.5% (n = 340,000) | inhibition, % at 5.96 µM | Q92743; in the data active means inhibition above about 36%;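 further: 0% = enzyme with DMSO and 100% = wells lacking enzyme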
# Target sequence (Q92743 whole entry, looked up): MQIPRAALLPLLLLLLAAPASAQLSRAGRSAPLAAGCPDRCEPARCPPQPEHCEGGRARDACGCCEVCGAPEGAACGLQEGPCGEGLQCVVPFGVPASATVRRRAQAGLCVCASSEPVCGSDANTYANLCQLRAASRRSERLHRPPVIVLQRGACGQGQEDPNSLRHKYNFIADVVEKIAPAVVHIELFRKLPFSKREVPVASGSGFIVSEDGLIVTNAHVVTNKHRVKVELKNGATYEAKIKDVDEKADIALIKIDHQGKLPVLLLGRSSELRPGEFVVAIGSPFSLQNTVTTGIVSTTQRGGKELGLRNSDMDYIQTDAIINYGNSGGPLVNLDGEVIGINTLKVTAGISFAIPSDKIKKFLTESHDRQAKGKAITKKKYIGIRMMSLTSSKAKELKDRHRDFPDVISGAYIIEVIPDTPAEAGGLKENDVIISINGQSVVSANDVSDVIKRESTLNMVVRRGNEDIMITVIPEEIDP
# TCR-CD3 inh: human TCR-CD3 binding inhibition | TAMRA-labeled TCR probe fluorescence, biochemical | AID 651800 | actives 0.37% (n = 360,000) | inhibition, % at 9.4 µM;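 further: recombinant mutant TCR 2C K166C tagged with TAMRA read by polarization; 0% = receptor in buffer alone and 100% = receptor with positive control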
# DDE Tn6 FP inh: DD(E)-Tn6 binding inhibition, primary FP screen. P02675. Fibrin DD(E) TRITC-Tn6 fluorescence polarization displacement. inhibition, % at 8.3 µM. actives 0.21% (n = 370,000);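 active means inhibition above a per-campaign cutoff: mean of compounds within control limits plus 3 SD, cut at about 15% in these data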;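 further: 0% = median of all compound wells on the plate and 100% = blocking peptide control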
# ABHD4 inh: ABHD4 (mouse) inhibition, primary FP screen; AID 720543; purified mABHD4, FP-Rh probe fluorescence polarization; inhibition, % at 8.92 µM; Q8VD66; actives 0.54% (n = 370,000);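 active means inhibition exceeding the mean over every tested compound plus 3 SD, cut at about 30% in these data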;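 further: 0% = plate median of compound wells and 100% = S159A mutant with DMSO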
#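 Material: mouse ABHD4 enzyme, wild type; Benchmarks: S159A mutant high control, sample median low control; Buffer or medium: HEPES pH 7.0, NaCl, Pluronic buffer; Signal: fluorescence polarization; Read-out: percent inhibition of probe binding, normalized to plate controls; Timing: pre-incubation 45 min, probe exposure 60 min, at 25 °C; Dosing: 8.92 µM, single dose.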
# DDE Tn7 FP inh: disrupts Tn7 cyclic peptide binding to fibrin D-Dimer-E complex; FP displacement of FITC-Tn7 peptide from fibrin DD(E); 0% = median of compound wells per plate; inhibition, % at 8.3 µM; actives 0.13% (n = 370,000);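 active means inhibition above the mean of compounds falling within the control limits plus 3 SD of them, cut at about 14% in these data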;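 further: 0% = plate median of compound wells and 100% = 10 µM Aha-Tn7 peptide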
#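 Measure: % inhibition scaled between sample-field median and high-control FP; Test system: human fibrin DD(E); Quantity: 2 µM final DD(E) protein; Doses: one dose, 8.3 µM nominal; Schedule: compound with protein 10 min, then 3 h after probe, room temperature; Detection: fluorescence polarization; Medium: Tris buffer with calcium and detergent, pH 7.8.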
# HTRA1 conf: confirmation of human HTRA1 inhibitors; shares compounds with HTRA1 inh; recombinant HTRA1, FP-rhodamine activity-based probe, fluorescence polarization; inhibition, % at 5.96 µM; actives 66% (n = 1,600); AID 540248;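 active means mean inhibition over three repeats above a set limit taken from the earlier primary screen, cut at about 37% in these data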;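 further: 0% = HTRA1 with DMSO and 100% = wells lacking HTRA1; inhibitors block probe binding so polarization drops and inhibition rises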
# BSA probe FL: interferes with TAMRA-BSA probe, flagging TCR-CD3 hits | inhibition, % at 9.4 µM | AID 652035 | shares compounds with TCR-CD3 inh | actives 10% (n = 1,200) | TAMRA-labeled BSA probe fluorescence counterscreen; in the data active means inhibition above about 23%;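 further: 0% = buffer low control and 100% = reference high control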
# TCR-CD3 conf: confirmation of human TCR-CD3 interaction inhibitors; actives 48% (n = 1,200); AID 652036; TAMRA-labeled TCR probe fluorescence binding assay; inhibition, % at 9.4 µM; shares compounds with TCR-CD3 inh
# mABHD4 conf: confirmation of mouse ABHD4 inhibitors; inhibition, % at 8.92 µM; purified mABHD4, FP-Rh probe fluorescence polarization; actives 55% (n = 1,800); AID 720658; shares compounds with ABHD4 inh;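 active means mean inhibition across replicates above the hit cutoff set in the primary screen, cut at about 30% in these data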;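 further: 0% = wild-type ABHD4 with DMSO and 100% = catalytically dead S159A mutant with DMSO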
# * = called active by the depositor; · = not tested or not shown; ! = repeats disagree. Unless noted, no stated cut-off is given here; in the data, active means inhibition above about 19%; inactive means the rest.
SMILES,HTRA1 inh,TCR-CD3 inh,DDE Tn6 FP inh,ABHD4 inh,DDE Tn7 FP inh,HTRA1 conf,mABHD4 conf,others
Cn1cc(CN2CCC(C(=O)N3CCCC3)CC2)c(-c2ccccc2F)n1,1,10,0,2,-4,·,·,
Cc1ccccc1C(=O)Nc1cccc(C(=O)N/N=C/c2cc(Cl)cc([N+](=O)[O-])c2O)c1,42*,45*,10,37*,5,50*,49*,BSA probe FL=-6;TCR-CD3 conf=56*
COc1ccccc1NS(=O)(=O)c1ccc(OC)c(OC)c1,-2,4,-4,1,-6,·,·,
Cc1ccc(C)c(Cn2nnc3c(=O)[nH]c(C4CCN(S(=O)(=O)c5ccc(S(=O)(=O)N(C)C)cc5)CC4)nc32)c1,-3,2,4,3,-2,·,·,
O=C(N/N=C\C=C\c1ccc2c(c1)OCO2)C1COc2cc3ccccc3cc2O1 (stereo unspecified),-32,0,-1,1,-2,·,·,
COc1cccc(NC(=O)CN(C)C(=O)/C=C/c2cn(-c3ccccc3)nc2-c2ccc(OC)c(OC)c2)c1,-109,16,-2,-85,-1,·,·,
O=C(N/N=C/c1cc2c(cc1[N+](=O)[O-])OCO2)c1ccc2c(c1)OCO2,0,-9,-12,10,0,·,·,
C[n+]1c(-c2ccccc2)cc2c(=Cc3ccc([N+](=O)[O-])cc3)c3ccccc3n21,80*,-5,-1,31*,0,25,38*,
CCNc1ccc(Br)cc(C(=O)/C=C/c2ccccc2Cl)c1=O,64*,0,-3,37*,0,25,43*,
CCCOc1ccc(N2C(=O)CC(N(O)c3ccccc3)C2=O)cc1 (stereo unspecified),10,1,1,11,-3,·,·,
CC(=O)N1CCN(c2ccc(NCc3cccc4ccccc34)cc2)CC1,37*,3,0,30*,-8,26,8,
C/C(=N\NC(=O)c1cccc(F)c1)c1ccc(NC(=O)Cc2ccccc2)cc1,-4,2,-5,2,8,·,·,
Cc1cc(C)cc(N2C(=O)CN(Cc3ccccc3)C2=S)c1,-16,4,-8,-7,-2,·,·,
Cc1cc(O)c(CN(C)C)c2c1C(=O)/C(=C/c1ccco1)O2,-3,4,-3,14,7,·,·,
CCNc1ccccc(C(=O)/C=C/c2ccc3c(c2)OCO3)c1=O,36*,7,5,41*,-1,19,22,
O=C(CSc1nc2ccccc2o1)N/N=C/c1ccc(O)c(O)c1,37*,13,-6,34*,6,66*,29,
Clc1ccc(C2Nc3cccc4cccc(c34)N2)c(Cl)c1,54*,-3,0,30*,-6,24,32*,
O=[N+]([O-])c1ccc(Cl)c2c1C1C=CCC1C(c1ccccn1)N2 (stereo unspecified),60*,3,-8,43*,-11,43*,74*,
COc1cccc(CNc2ncnc3cc(OC)c(OC)cc23)c1,-10,3,3,-6,2,·,·,
Cc1cc(O)c(N=Cc2cc3c(cc2[N+](=O)[O-])OCO3)cc1C,52*,-7,4,45*,0,6,21,
CCCN(C(=O)c1cc(-c2ccco2)nc2ccccc12)c1c(N)n(Cc2ccccc2)c(=O)[nH]c1=O,4,5,-1,-2,10,·,·,
O=C(O)C(Cc1ccccc1)N1C(=O)/C(=C/C=C/c2ccco2)SC1=S (stereo unspecified),37*,16,2,42*,-2,15,-67,
Cc1cc(C(=O)O)c2ccccc2n1,-6,6,-3,2,-1,·,·,
O=C1OC(c2ccc3ccccc3c2O)(c2ccc3ccccc3c2O)c2ccccc21,36*,1,-9,44*,-2,44*,48*,
